Experimental data from the EternaBench riboswitch data.

Test system: MS2 coat protein
Assay: apparent Kd, MS2 coat protein; higher = weaker binding; RNA-MaP array; FMN 200 µM where present
Summary of the method: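 Stalled E. coli RNA polymerase transcribed the designs on Illumina sequencing-chip clusters. SNAP-549-labelled MS2 coat protein was titrated from 0.7 or 1.5 nM, doubling to 3 µM, without and then with constant ligand, in 100 mM Tris-HCl pH 7.5, 80 mM KCl, 4 mM MgCl2, BSA, DTT, yeast tRNA and Tween-20. Per-cluster binding curves were fitted to green signal normalised to red-channel RNA signal and control-cluster median Fmax. The apparent Kd is the median of the filtered fits.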

[1] = designed as: OFF switch for flavin mononucleotide, no ligand
[2] = ligand present: flavin mononucleotide, designed as: OFF switch for flavin mononucleotide
[3] = designed as: ON switch for flavin mononucleotide, no ligand
[4] = ligand present: flavin mononucleotide, designed as: ON switch for flavin mononucleotide

Sequence	apparent Kd [1] [nM]	apparent Kd [2] [nM]	apparent Kd [3] [nM]	apparent Kd [4] [nM]
UGAUUUCAUGUAGGAUAUGCAUGGCGAAGCUACGCAGAAGGACAUGAGGAUCACCCAUGUUUUAGCGUCUGAGUAUAGAUUCUA	140	158	–	–
UGCACAUGAGGAUCACCCAUGUAUUGUUCGGUUAAUAGAAGUGAGGAUAUGCUUAAAAUAAGGUAGCAGAAGGCACUGGGUUCA	–	–	27.8	29.6
UGCAGGUGAGGAUAUGCGGGCGAGCUAACAUAAGCAUCGAAGCAGAAGGCACAUGAGGAUCACCCAUGUAGUCC	18.9	28	–	–
UGCAUGCUAGGAUAUACGAAACAUUAGGGUUCUUUGUAUGAACAUGAGGAUCACCCAUGUAGAAGGAGCGUGCU	117	296	–	–
UGCCAGGAGGAGAAGGGAGCACAUGAGGAUCACCCAUGUGGUCCGGGCUGCUCAGGAUAUCCUAACUGUACGCAUUACUACGAA	119	23.2	–	–
UGCCAGUUAGGAUAUGCACGCGCCGGUGACCUGCUACGGCUACAUGAGGAUCACCCAUGUAGAAGGAACUGGGC	19.6	20.2	–	–
UGCCUUGAGUAGAAGGGCUGUGCUGUGGCACUGAGUCCUCUCGACAUGAGGAUCACCCAUGUAGAGCAGGAUAUACUCGGAUAA	5.78	7.3	–	–
UGCGUACAAGCAAACAUGAGGAUCACCCAUGUGGUCUUAUGCGAGGAUAUCGGGAAGGAGGAUUCCGAGAAGGUGCGGUGAGCC	–	–	31.4	26.5
UGCGUGGUCACAGGAUAUGCAAGAUAAACUUUAGCAGAAGGGUGAUCAAUCAGCUCAAUACCACAUGAGGAUCACCCAUGUCUA	–	–	53.4	258
UGCGUUAAGCCCUUAAGUCGUCAACAUGAGGAUCACCCAUGUAGAAGGCAGCGGACGCAGCCGGCUGAGGAUAUACAUGUAGGU	7.9	10.5	–	–
UGCUAAUUGUAGAAGGGUGACAUGAGGAUCACCCAUGUGCACGCGCGAUUUACGGCGCGCGUGCCACAGGAUAUACAGUUGAGU	–	–	58.1	34.6
UGCUACGGAGGAUAUACAUGAGGAUCACCCAUGUGAGAGAUUUGGCCGAGAGGCCAGUGUAGAAGGCCGUAGCU	68.9	416	–	–
UGCUACGUUUCGUAGCAGUGUCAUCGAGAAGGCCCUGACAUGAGGAUCACCCAUGUUGUUACAUGGGAGGAUAUCGAUGAUACC	–	–	11.8	5.25
UGCUAGUCAGGAUAUACGAACAUGUCAAAAGACGUGAAGGGACAUGAGGAUCACCCAUGUAGAAGGGACUAGCC	33.2	162	–	–
UGCUGUGUCAGAGGAUAUACUCUAAUAAUCCAUUGCAAAUAGCGAUGGACAUGAGGAUCACCCAUGUAGAAGGCUGGCACAGCA	70.2	152	–	–
UGGAACAUGGGAGGAUAUGGGAUGAUAACAUGAGGAUCACCCAUGUUAAAGAUGCCGAGAGGCAACUAGAAGGCCCAUGUUCCU	–	–	368	60.5
UGGACUGGGCAGAAGGGACAUGAGGAUCACCCAUGUCUUGGGCUACUUCAGUCAGGAUAUGCCCAUUGAAUAUCCGUGCAACAA	15.4	76.9	–	–
UGGAUCAUCGGAGGAUAUCAUGUAUAUACAUGAGGAUCACCCAUGUCGAUGGAGACAUCGGAGAUUGAGAAGGCCGAUGAUCCU	–	–	910	30.5
UGGAUCAUGGGAGGAUAUCCUCAAGAGACAUGAGGAUCACCCAUGUAUUAUAUGCCUCAUGGCAUGGAGAAGGCCCAUGAUCCU	–	–	176	161
UGGAUCAUGGGAGGAUAUGGGAAGAUACAUGAGGAUCACCCAUGUUUAAGAAUGCCGAGAGGCAACUAGAAGGCCCAUGAUCCU	–	–	1090	47.9
UGGAUGGUAUGAGGAUAUGCGCGUGAAACGCGCGCAGAAGGCAUGUCAAUAGACAUGAGGAUCACCCAUGUAUUAUCCAUCCAA	–	–	258	15.8
UGGAUGUGGGUUCCACAUGAGGAUCACCCAUGUACCGAUGAGAGAAGGCACUCUAGUACCUAGAGUGAGGAUAUCUACAUUCAA	4.32	9.75	–	–
UGGCCUUUAGGAUAUCGGGUCUUUAACAUGAGGAUCACCCAUGUGGCACUCUCUUGAGAACGAGAAGGAAAACCCG	23.2	23.7	–	–
UGGCGCAUGUGAGGAUAUAGUGGGUAGUAACUACUAGAAGGUACAUGAGGAUCACCCAUGUACUUGGGUUUGUCAGGAACUCCU	6.57	8.33	–	–
UGGCGUUGAGGAUAUACAUUGAAUAAGAUUCAUGUAAAACUACAUGAGGAUCACCCAUGUAGAAGGCAAUGCCU	16.9	27.7	–	–
UGGGACUAGGGAGGAUAUGGGAAGAUACAUGAGGAUCACCCAUGUUUAAGAAUGCCGAGAGGCAACUAGAAGGCCCUAGUACCU	–	–	446	20.4
UGGGUAAAUGUAGGAUAUCUAUAUUAAUAAUAUGGAGAAGGACAUGAGGAUCACCCAUGUACAGGGAAUUACCCAUUUCCUCUC	275	556	–	–

Sequence	apparent Kd [1] [nM]	apparent Kd [2] [nM]	apparent Kd [3] [nM]	apparent Kd [4] [nM]
UGGGUAAGUGUAGGAUAUUUAUAUUAAUAGUAUGGAGAAGGACAUGAGGAUCACCCAUGUACAGGAAGUUGCCCAUUUCCUCUC	579	495	–	–
UGGGUUGUUGUGAGGAUAUACUGUUUGUUUUGUUUGUAGAAGGUACAUGAGGAUCACCCAUGUUGGUUGUGGUU	262	228	–	–
UGGUACAUCAUAGGAUAUCGUGUGUAAACAUGAGGAUCACCCAUGUCAUCCGAGAGUAUAUCGACCGAGAAGGGUGAUGUACCU	–	–	24.1	33.3
UGGUACAUGGGAGGAUAUCAUGUAGUAACAUGAGGAUCACCCAUGUCGAUGGAGACAUCGGAGAUUGAGAAGGCCCAUGUACCU	–	–	921	32.5
UGGUACAUGGGAGGAUAUCCUCAAGAGACAUGAGGAUCACCCAUGUAUUAUAUGCCUCAUGGCAUGGAGAAGGCCCAUGUACCU	–	–	179	153
UGGUACAUGGGAGGAUAUGGGUUGUUAACAUGAGGAUCACCCAUGUUAUGCCGAAAGGCAAAGAACUAGAAGGCCCAUGUACCU	–	–	21.9	16.4
UGGUACUACGGAGGAUAUCAUGUGUAAACAUGAGGAUCACCCAUGUCGUACGAGAGUACGGAGAUUGAGAAGGCCGUAGUACCU	–	–	85.4	16.7
UGGUACUAGGGAGGAUAUAGGAAGAUACAUGAGGAUCACCCAUGUUUAAGAAUGCCGAGAGGCAACUAGAAGGCCCUAGUACCU	–	–	5	4.74
UGGUACUAGGGAGGAUAUGGGAAGAUACAUGAGGAUCACCCAUGUUCAAGAAUGCCGAGAGGCAACUAGAAGGCCCUAGUACCU	–	–	928	46.2
UGGUACUAGGGAGGAUAUGGGAAGAUACAUGAGGAUCACCCAUGUUUAAGAAUGCCGAGAGGAAACUAGAAGGCCCUAGUACCU	–	–	279	13.8
UGGUACUAGGGAGGAUAUGGGAAGAUACAUGAGGAUCACCCAUGUUUAAGAAUGCCGAGAGGCAACUAGAAGGCCCUAGCACCU	–	–	426	19
UGGUACUAGGGAGGAUAUGGGAAGAUACAUGAGGAUCACCCAUGUUUAAGAAUGCCGAGAGGCAACUAGAAGGCCCUAUUACCU	–	–	365	20.1
UGGUAGUAGGGAGGAUAUGGGAAGAUACAUGAGGAUCACCCAUGUUUAAGAAUGCCGAGAGGCAACUAGAAGGCCCUAGUACCU	–	–	324	23.7
UGGUCAUCAUCAGGAUAUUAACAUGGGCUACAUUAAGAAGGGAUAGUGAGAUACGAACUGAAACAUGAGGAUCACCCAUGUUGU	–	–	105	51.9
UGGUCAUCAUCAGGAUAUUAACAUGGGCUACAUUAAGAAGGGAUAGUGGGAGAGGAAGUGAAACAUGAGGAUCACCCAUGUUGU	–	–	32.9	16.2
UGGUCAUGAUCAGGAUAUUAACAUGGGCUACAUUAAGAAGGGAUAGUGAGAUGCGAACGGAGCGACAUGAGGAUCACCCAUGUA	–	–	39.2	25.5
UGGUCGGAGACAGGAUAUGUGACUGCAUAGUGCACAGAAGGGUCUACAUGAGGAUCACCCAUGUCACCGAACACCAAACAACAA	–	–	412	41.2
UGGUGAUUUGUAGGAUAUGGAAAUAUAUUAUAACCAGAAGGACAUGAGGAUCACCCAUGUGAUAGAGUUUUUUUUUUUUCUCCU	31.5	14.1	–	–
UGGUUGUCAGGAUAUUGGGUAUUCAACUUUAGUUUUAUAUUCGAGAAGGGACAUGAGGAUCACCCAUGUUACGU	36.2	166	–	–
UGUAAGAUGCAGAAGGUGUUAGCUAGAGCUACGACAUGAGGAUCACCCAUGUACUAGAAACAGUACAAGGAUAUGCAUCUUACA	–	–	18.3	6.12
UGUAAGAUGCAGAAGGUGUUAGCUAGAGCUACGACAUGAGGAUCACCCAUGUACUAGAAACAGUACAAGGAUAUGCAUCUUACG	–	–	17.5	6.57
UGUACAUUAUUAAGUAAUUAGGCGAAGGAUAUAUAACAUGAGGAUCACCCAUGUACUAAGUUGAAGUAGAAGGUUGAGCAUUUC	–	–	19	15.7
UGUAUACAUGAGGAUCACCCAUGUAAGGAUAUGCUUUAUUAUUAUUAUUAUUAUUGUUGCAGAAGGUACAUUGU	28.9	32.1	–	–
UGUAUGGACAGAGGAUAUACGGAUAGGAUCUACUAUCUUUCUCAAAUAACAUGAGGAUCACCCAUGUAGAAGGCUGUCCAUACU	22.4	136	–	–
UGUAUGUAGGCAGGAUAUACAUGAAUAUAUAUGAUGUAGUAUGAUGUAACAUGAGGAUCACCCAUGUAGAAGGGCCGGUGUAUG	69.2	154	–	–
UGUCACGUAGUAGGAUAUGACAUGAGGAUCACCCAUGUUAACUCUAACCUCGAGGAUCGUCAUGGUCAGAAGGACUCAGACAAG	209	75.9	–	–
UGUCAUAAACAGAAGGGUAGUUGGGUUAUACAUGAGGAUCACCCAUGUAUUACAGGAUAUGUGUAAAGUUAUUAUUAAAGUAAA	12.6	13.8	–	–
